Source: ChEMBL document CHEMBL5150051, “Identification and Characterization of a Novel Indoleamine 2,3-Dioxygenase 1 Protein Degrader for Glioblastoma” (J Med Chem, 2022)
pKd: −log10 of the molar value. Calls of active or inactive are those of the source. No cut-off for these calls is given here.

Assays:
[1] = target: von Hippel-Lindau disease tumor suppressor/Indoleamine 2,3-dioxygenase 1 (Homo sapiens) (UniProt P14902+P40337); test: Protac activity at IDO1/VHL in IFNgamma-stimulated human U87 cells assessed as IDO1 degradation at 10 uM measured after 24 hrs by Western blotting analysis relative to control; assay type: cell-based
In short: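 U87 GBM cells primed with human IFNγ 50 ng/mL for 24 h, then exposed to PROTAC at 10 μM for 24 h. Lysates run on western blot; IDO1 bands quantified by densitometry and expressed as percent of normalized IDO1 protein level.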

[2] = target: Indoleamine 2,3-dioxygenase 1 (Homo sapiens, UniProt P14902); test: Binding affinity to IDO1 (unknown origin) assessed as dissociation constant by bio-layer interferometry assay
In short: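 Bio-layer interferometry measured binding to IDO1 at 30 °C in PBS with 0.5% DMSO. Kd, kon and koff were derived.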

[3] = target: Protein cereblon/Indoleamine 2,3-dioxygenase 1 (Homo sapiens, UniProt P14902+Q96SW2); test: Protac activity at CRBN/IDO1 in human U87 cells assessed as decrease in phosphorylated NF-kappaB p65 in nucleus at 1 to 10 uM measured after 24 hrs by Western blot analysis; assay type: cell-based; conditions: dose 1-10 µM
Chain of Protein cereblon/Indoleamine 2,3-dioxygenase 1 (P14902 whole entry, looked up): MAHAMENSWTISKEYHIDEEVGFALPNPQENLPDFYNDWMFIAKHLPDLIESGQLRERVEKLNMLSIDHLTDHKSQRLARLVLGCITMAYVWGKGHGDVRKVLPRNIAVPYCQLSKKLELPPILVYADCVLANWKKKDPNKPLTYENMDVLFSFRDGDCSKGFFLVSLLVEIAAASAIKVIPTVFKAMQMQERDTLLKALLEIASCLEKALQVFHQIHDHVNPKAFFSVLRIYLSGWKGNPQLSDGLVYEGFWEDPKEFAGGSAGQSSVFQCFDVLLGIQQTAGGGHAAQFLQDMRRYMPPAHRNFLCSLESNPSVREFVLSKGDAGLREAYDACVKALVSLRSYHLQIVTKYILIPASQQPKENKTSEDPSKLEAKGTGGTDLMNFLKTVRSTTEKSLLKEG
Chain of Protein cereblon/Indoleamine 2,3-dioxygenase 1 (Q96SW2 whole entry, looked up): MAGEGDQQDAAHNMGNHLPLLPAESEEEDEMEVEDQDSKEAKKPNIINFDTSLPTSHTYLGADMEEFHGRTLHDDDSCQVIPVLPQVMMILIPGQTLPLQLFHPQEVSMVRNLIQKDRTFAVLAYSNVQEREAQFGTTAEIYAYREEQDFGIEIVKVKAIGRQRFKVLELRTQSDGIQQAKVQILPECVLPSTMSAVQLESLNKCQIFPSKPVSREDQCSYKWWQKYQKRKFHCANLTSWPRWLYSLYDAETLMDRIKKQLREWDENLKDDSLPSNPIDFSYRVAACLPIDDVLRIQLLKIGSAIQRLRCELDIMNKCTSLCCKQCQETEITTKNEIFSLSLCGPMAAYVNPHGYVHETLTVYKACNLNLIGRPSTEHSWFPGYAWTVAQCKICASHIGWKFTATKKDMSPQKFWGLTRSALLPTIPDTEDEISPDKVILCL

Chain of von Hippel-Lindau disease tumor suppressor/Indoleamine 2,3-dioxygenase 1 (Homo sapiens) (P14902 whole entry, looked up): as the sequence (P14902 whole entry, looked up) above
Chain of von Hippel-Lindau disease tumor suppressor/Indoleamine 2,3-dioxygenase 1 (Homo sapiens) (P40337 whole entry, looked up): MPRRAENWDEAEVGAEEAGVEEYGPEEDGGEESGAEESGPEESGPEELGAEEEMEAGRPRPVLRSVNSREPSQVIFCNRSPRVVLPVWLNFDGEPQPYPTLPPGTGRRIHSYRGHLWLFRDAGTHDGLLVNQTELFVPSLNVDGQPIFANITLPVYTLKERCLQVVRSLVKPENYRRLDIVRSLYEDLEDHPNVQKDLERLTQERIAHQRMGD
Chain of Indoleamine 2,3-dioxygenase 1 (P14902 whole entry): as the sequence (P14902 whole entry, looked up) above

| Compound | Activity [1] | pKd [2] | Activity [3] |
| --- | --- | --- | --- |
| Cc1ncsc1-c1ccc(CNC(=O)[C@@H]2C[C@@H](O)CN2C(=O)[C@@H](NCCOCCOCCOCCOc2cc(NC(=O)[C@H](C)[C@H]3CC[C@@H](c4ccnc5ccc(F)cc54)CC3)ccc2Cl)C(C)(C)C)cc1 | 0% |  |  |
| Cc1ncsc1-c1ccc(CNC(=O)[C@@H]2C[C@@H](O)CN2C(=O)[C@@H](NC(=O)C2(F)CC2)C(C)(C)C)c(OCCOCCOCCOCCOCCOc2ccc(NC(=O)[C@H](C)[C@H]3CC[C@@H](c4ccnc5ccc(F)cc54)CC3)cc2)c1 | 0% |  |  |
| C[C@@H](C(=O)Nc1ccc(OC2CCN(C(=O)CCOCCOCCNc3cccc4c3C(=O)N(C3CCC(=O)N(C)C3=O)C4=O)CC2)cc1)[C@H]1CC[C@@H](c2ccnc3ccc(F)cc32)CC1 (stereo partly specified) |  | 5.96 | Active |
| Cc1ncsc1-c1ccc(CNC(=O)[C@H]2C[C@H](O)CN2C(=O)[C@H](NCCCCCCOc2cc(NC(=O)[C@H](C)[C@H]3CC[C@@H](c4ccnc5ccc(F)cc54)CC3)ccc2Cl)C(C)(C)C)cc1 | 21% |  |  |
| Cc1ncsc1-c1ccc(CNC(=O)[C@@H]2C[C@@H](O)CN2C(=O)[C@@H](NCCOCCOCCC(=O)N2CCC(Oc3ccc(NC(=O)[C@H](C)[C@H]4CC[C@@H](c5ccnc6ccc(F)cc65)CC4)cc3)CC2)C(C)(C)C)cc1 | 67% |  |  |
| Cc1ncsc1-c1ccc(CNC(=O)[C@@H]2C[C@@H](O)CN2C(=O)[C@@H](NC(=O)C2(F)CC2)C(C)(C)C)c(OCCOCCOCCOCCOc2cc(NC(=O)[C@H](C)[C@H]3CC[C@@H](c4ccnc5ccc(F)cc54)CC3)ccc2Cl)c1 | 0% |  |  |
| Cc1ncsc1-c1ccc(CNC(=O)[C@@H]2C[C@@H](O)CN2C(=O)[C@@H](NC(=O)C2(F)CC2)C(C)(C)C)c(OCCOCCOCCOCCOc2ccc(NC(=O)[C@H](C)[C@H]3CC[C@@H](c4ccnc5ccc(F)cc54)CC3)cc2)c1 | 0% |  |  |
| Cc1ncsc1-c1ccc(CNC(=O)[C@@H]2C[C@@H](O)CN2C(=O)[C@@H](NCCCCOc2ccc(NC(=O)[C@H](C)[C@H]3CC[C@@H](c4ccnc5ccc(F)cc54)CC3)cc2)C(C)(C)C)cc1 | 0% |  |  |
| Cc1ncsc1-c1ccc(CNC(=O)[C@@H]2C[C@@H](O)CN2C(=O)[C@@H](NC(=O)C2(F)CC2)C(C)(C)C)c(OCCOCCOCCCN2CCC(Oc3ccc(NC(=O)[C@H](C)[C@H]4CC[C@@H](c5ccnc6ccc(F)cc65)CC4)cc3)CC2)c1 | 0% |  |  |
| Cc1ncsc1-c1ccc(CNC(=O)[C@@H]2C[C@@H](O)CN2C(=O)[C@@H](NC(=O)C2(F)CC2)C(C)(C)C)c(OCCCCCCCCCCOc2ccc(NC(=O)[C@H](C)[C@H]3CC[C@@H](c4ccnc5ccc(F)cc54)CC3)cc2)c1 | 23% |  |  |
